Compounds with a hit are over-represented: about 1.7% of the library has one in this group of screens.
SR-BI HDL uptake: blocks mouse SR-BI lipid uptake from DiI-HDL. ldlA[mSR-BI] CHO cells, DiI-HDL uptake fluorescence, 3 h. inhibition, % at 12.5 µM. 320,000 compounds, 0.96% hits;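 active = mean replicate inhibition of at least 70% and a set share of replicates each scoring 70 or more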
Target sequence (Q61009 whole entry, looked up): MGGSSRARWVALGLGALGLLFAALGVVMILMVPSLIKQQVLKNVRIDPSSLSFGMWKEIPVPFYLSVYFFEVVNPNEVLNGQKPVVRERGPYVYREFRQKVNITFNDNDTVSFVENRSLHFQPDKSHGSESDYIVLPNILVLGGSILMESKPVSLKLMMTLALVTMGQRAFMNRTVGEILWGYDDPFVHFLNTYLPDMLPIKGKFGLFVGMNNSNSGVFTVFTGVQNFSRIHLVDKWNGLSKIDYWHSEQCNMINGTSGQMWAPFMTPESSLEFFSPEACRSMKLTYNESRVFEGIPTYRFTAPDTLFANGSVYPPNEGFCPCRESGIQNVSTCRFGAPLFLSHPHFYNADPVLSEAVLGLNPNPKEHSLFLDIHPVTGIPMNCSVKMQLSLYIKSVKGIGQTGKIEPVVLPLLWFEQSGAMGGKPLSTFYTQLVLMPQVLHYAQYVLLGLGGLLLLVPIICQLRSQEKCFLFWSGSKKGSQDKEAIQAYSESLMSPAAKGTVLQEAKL
SR-BI DiI-HDL act: enhances SR-BI lipid uptake from DiI-HDL; activation, % at 12.5 µM; CHO ldlA[mSR-BI] cells, DiI-HDL uptake fluorescence, 3 h; 100 = double the neutral-control signal; 320,000 compounds, 0.096% hits;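 active = mean replicate activation of at least 60% and every replicate at or above 60%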
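System: LDL receptor-deficient CHO ldlA cells overexpressing murine SR-BI | Timing: 3 h uptake period with compound, 37 °C | Medium: HEPES-buffered (25 mM, pH 7.4) F12 plus 0.5% BSA | Dosing: Single-point compound dose | Signal: Bottom-read fluorescence, 550/595 nm | Read-out: Retained DiI signal reflecting DiI-HDL uptake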
Statin myotox sup: suppressors of simvastatin-induced myotoxicity in C2C12 myotubes; ATP luminescence, 48 h; scaled: DMSO 0, geranylgeraniol control 100; rescue of ATP level, % at 7.49 µM; AID 602340; 330,000 compounds, 0.78% hits;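 active = mean ATP rescue above about 67%, or every replicate alone reaching that limit, limit read from the data, passing the limit was not always enough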;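 note: myotubes were challenged with 10 µM simvastatin during compound exposure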
Vif imaging: inhibitors of HIV Vif; HEK293T cells, Vif self-association by quenched fluorescence, imaging, 24 h; inhibition, % at 7.49 µM; 340,000 compounds, 0.35% hits; in the data active = inhibition above about 50%, passing the limit was not always enough
Each line names hits and unclear results; the compound was inactive in the other large screens; ! = not confirmed by another sample.

C[C@H](CO)N1C[C@H](C)[C@@H](CN(C)C(=O)Nc2ccc(C(F)(F)F)cc2)Oc2ccc(NC(=O)Nc3ccc(C(F)(F)F)cc3)cc2CC1=O	none (no result: SR-BI HDL uptake, SR-BI DiI-HDL act, Vif imaging)
C[C@H]1CN([C@@H](C)CO)C(=O)c2cccc(NS(=O)(=O)c3cccs3)c2O[C@@H]1CN(C)C(=O)Nc1ccc(C(F)(F)F)cc1	Statin myotox sup 86 (no result: SR-BI HDL uptake, SR-BI DiI-HDL act, Vif imaging)
CCCNC(=O)c1cc(C2CCCN(S(=O)(=O)c3cccc4cccnc34)C2)on1 (configuration not stated)	Vif imaging 72.5 (no result: SR-BI HDL uptake, SR-BI DiI-HDL act)
COc1ccc(NC(=O)Nc2ccc3c(c2)[C@H]2C[C@H](CC(=O)NCc4ccccn4)O[C@H](CO)[C@H]2O3)cc1	none (no result: SR-BI HDL uptake, SR-BI DiI-HDL act, Vif imaging)
O=C(C[C@H]1CC[C@@H](NS(=O)(=O)c2ccc(F)cc2)[C@@H](CO)O1)NC1CCCCC1	none (no result: SR-BI HDL uptake, SR-BI DiI-HDL act, Vif imaging)
COn1c(-c2ccccc2)nc2c1CCc1c-2no[n+]1[O-]	Statin myotox sup 88.9
CO[C@H]1CN(C)C(=O)c2cc(NC(=O)C3CC3)ccc2OC[C@H](C)N(C(=O)c2cccnc2)C[C@@H]1C	none (no result: SR-BI HDL uptake, SR-BI DiI-HDL act, Vif imaging)
O=C(Nc1nc(-c2cccc3ccccc23)cs1)c1ccc2c(c1)S(=O)(=O)c1ccccc1C2=O	SR-BI HDL uptake 72.5
COc1cccc(C(=O)Nc2ccc(N(C)C)cc2)c1OC	Statin myotox sup 90
COc1ccc(NC(=O)CCCC2CCCCC2)cc1S(=O)(=O)N1CCCCC1	none (no result: Statin myotox sup)
O=C(NCC12CC3CC(CC(C3)C1)C2)c1nn2c(c1Cl)NC(c1ccco1)CC2C(F)(F)F (configuration not stated)	Statin myotox sup 137
N#Cc1c(C(F)(F)F)cc(-c2ccco2)nc1SCc1ccncc1	Vif imaging active (no result: Statin myotox sup)
CN(CC(=O)Nc1ccc(Cl)c(Cl)c1)C(=O)C1CCCC1	SR-BI DiI-HDL act 66.7 (no result: Vif imaging)
CC(=O)c1cccc(NC(=O)NC2CC3CCCC(C2)N3CC(C)C)c1 (configuration not stated)	Vif imaging 54
COc1ccc(-n2nc(C(=O)NCC(=O)Nc3cccc(Cl)c3)c3ccccc3c2=O)cc1OC	Vif imaging 53.1 (no result: SR-BI HDL uptake, SR-BI DiI-HDL act)
COc1ccccc1NC(=O)CCc1c(C)[nH]c(=O)c(C#N)c1C	Statin myotox sup 97.3
C/C(=N\NC(=O)c1cccc(N/N=C(\C)c2ccco2)c1)c1ccco1	none (no result: Statin myotox sup)
COc1ccc(NC(=O)c2sc3nc(N4CCCC4)c4c(c3c2N)CC(C)(C)OC4)cc1	SR-BI HDL uptake 73
CCCn1nnc2ccccc2c1=O	none
CNC[C@@H]1Oc2c(NC(=O)Nc3ccc(OC)cc3)cccc2C(=O)N([C@H](C)CO)C[C@@H]1C	none (no result: SR-BI HDL uptake, SR-BI DiI-HDL act, Vif imaging)
NC(=S)NN=C1C2CC3CC(C2)CC1C3	SR-BI HDL uptake 79 (no result: Statin myotox sup)
CCCn1nnc(NC(=S)NC(=O)/C=C/c2ccc(Cl)cc2)n1	SR-BI DiI-HDL act 364.0 (no result: Statin myotox sup)
Cc1ccccc1-n1c(SCC(=O)N/N=C/C=C/c2ccccc2[N+](=O)[O-])nc2ccccc2c1=O	SR-BI HDL uptake 78.7 (no result: Statin myotox sup)
CCOC(=O)Nc1ccc(C)cc1NC(=O)OCC	none (no result: SR-BI HDL uptake, SR-BI DiI-HDL act, Statin myotox sup)
CN1CCN(CC(=O)NC2CCCCC2)CC1	Vif imaging 92.5
Cc1ccc(S(=O)(=O)N[C@@H]2CC[C@@H](CCn3cc(-c4cccc(F)c4)nn3)O[C@H]2CO)cc1	none (no result: SR-BI HDL uptake, SR-BI DiI-HDL act, Vif imaging)
Cc1cccc(Cc2c(C)nc3c(C(=O)NCc4ccco4)cnn3c2C)c1	Statin myotox sup 107
CC=Cc1ccc2n(c1=O)C[C@H]1[C@H](CO)[C@@H](C(=O)N3CCCCC3)[C@@H]2N1CC1CCCC1 (mixture of isomers)	none (no result: SR-BI HDL uptake, SR-BI DiI-HDL act, Vif imaging)
Oc1ccccc1/C=N/c1c(-c2ccco2)nc2ccccn12	Statin myotox sup 102
Cc1ccc(S(=O)(=O)Nc2ccc3c(c2)C(=O)N([C@@H](C)CO)C[C@H](C)[C@H](CN(C)C(=O)c2ccncc2)OCCCC[C@H](C)O3)cc1	none (no result: SR-BI HDL uptake, SR-BI DiI-HDL act, Vif imaging)
COc1cccc(NC(=O)c2sc3ncn(CC(=O)N4CCN(c5ccccn5)CC4)c(=O)c3c2C)c1	SR-BI HDL uptake 79
Cc1ccc(C(=O)NC(CCc2ccccc2)C(=O)O)cc1 (configuration not stated)	Vif imaging 118
C/C=C/c1cnc2c(c1)C(=O)N([C@@H](C)CO)C[C@@H](C)[C@@H](CN(C)Cc1ccncc1)O2	none (no result: SR-BI HDL uptake, SR-BI DiI-HDL act, Vif imaging)
COc1ccc(-c2nnn(CC(=O)N(C3CCCC3)C(C)C(=O)NC3CCCC3)n2)cc1OC (configuration not stated)	none
Cc1cccc(OCC(=O)Nc2cc(C)ccc2O)c1	Statin myotox sup 113 (no result: SR-BI HDL uptake, SR-BI DiI-HDL act)
CCOC(=O)C1=C(C)N(CCCC(=O)O)C(=O)NC1c1ccccc1 (configuration not stated)	none
C[C@H]1CN([C@@H](C)CO)S(=O)(=O)c2ccc(-c3ccccc3F)cc2O[C@H]1CN(C)Cc1cccnc1	none (no result: SR-BI HDL uptake, SR-BI DiI-HDL act, Vif imaging)
C=CCn1c(SCC(=O)c2ccc(O)c(O)c2)nnc1-c1ccccc1OC	Vif imaging 54
CCOC(=O)c1c(-c2ccccc2)csc1NC(=O)/C(C#N)=C\c1ccc(O)c(OC)c1	SR-BI HDL uptake 85 (no result: Statin myotox sup)
Cc1ccc(S(=O)(=O)Nc2ccc3c(c2)C(=O)N([C@H](C)CO)C[C@H](C)[C@H](CN(C)C(=O)Nc2ccc4c(c2)OCO4)O3)cc1	none (no result: SR-BI HDL uptake, SR-BI DiI-HDL act, Vif imaging)
C[C@H]1CN([C@@H](C)CO)C(=O)Cc2cc(NC(=O)C3CCCCC3)ccc2O[C@@H]1CN(C)C(=O)Nc1cccc2ccccc12	none (no result: SR-BI HDL uptake, SR-BI DiI-HDL act, Vif imaging)
O=c1oc2cc(OCc3c(F)c(F)c(F)c(F)c3F)ccc2cc1-c1ccccn1	none (no result: Statin myotox sup)
CCCC(=O)Nc1ccc(C(=O)Nc2cc(C(F)(F)F)ccc2Cl)cc1	SR-BI HDL uptake 74
CCOC(=O)/C(=C/C=C1\Sc2cc(OCC)c(OCC)cc2N1CC)C(C)=O	SR-BI HDL uptake 78 (no result: Statin myotox sup)
N#Cc1c(C(F)(F)F)cc(-c2ccco2)nc1SCc1ccccn1	none
COc1cccc(CNC(=O)[C@H]2[C@H](CO)[C@H]3Cn4c(ccc(-c5cncnc5)c4=O)[C@@H]2N3C(C)=O)c1	none (no result: SR-BI HDL uptake, SR-BI DiI-HDL act, Vif imaging)
COc1ccc([C@H]2/C=C\CN(C(=O)c3ccc(C)cc3)[C@@H](C)C(=O)N2Cc2ccc(F)cc2)cc1	none
COc1cccc(CN2CCNC(=O)C2CC(=O)NCCN2CCCCC2=O)c1 (configuration not stated)	Statin myotox sup 86
C[C@@H]1CN([C@H](C)CO)C(=O)c2cc(C#CC3CC3)cnc2O[C@@H]1CN(C)C(=O)CC1CC1	none (no result: SR-BI HDL uptake, SR-BI DiI-HDL act, Vif imaging)
Cc1ccc(S(=O)(=O)Nc2ccc(SC(F)F)cc2)c(C)c1	Vif imaging 61 (no result: Statin myotox sup)
CCOC(=O)c1c(NC(=O)c2c(-c3ccccc3)noc2C)sc(C)c1-c1ccccc1	SR-BI HDL uptake 75
COc1ccc(-c2sc3cc4c(cc3c2C#Cc2ccc(N)cc2)OCO4)cc1	SR-BI HDL uptake 92.6
COCc1c(C(=O)OC)nnn1-c1ccccc1	Statin myotox sup 130
COc1ccc(NC(=O)N(C)C[C@H]2OCc3cn(nn3)CCCC(=O)N([C@H](C)CO)C[C@H]2C)cc1	none (no result: SR-BI HDL uptake, SR-BI DiI-HDL act, Vif imaging)
CC(=O)Nc1ccc(C(=O)CSc2nnnn2C)cc1	none
C[C@@H]1CN([C@H](C)CO)C(=O)c2cc(NC(=O)Nc3ccccc3)ccc2O[C@H]1CN(C)Cc1ccccc1	none (no result: SR-BI HDL uptake, SR-BI DiI-HDL act, Vif imaging)

Screening results (PubChem BioAssay)
